Laboratory results: paper PMC8458982 (The Journal of Biological Chemistry, 2021)

What was measured:
mTRPC6 mutant ^mE672D = biological target: T1, mTRPC6 mutant ^mE672D (Mus musculus, UniProt Q61143, E672D); assay: whole-cell patch-clamp, mTRPC6 mutant E672D; format: cell-based
T1 sequence (Q61143 1-930 E672D): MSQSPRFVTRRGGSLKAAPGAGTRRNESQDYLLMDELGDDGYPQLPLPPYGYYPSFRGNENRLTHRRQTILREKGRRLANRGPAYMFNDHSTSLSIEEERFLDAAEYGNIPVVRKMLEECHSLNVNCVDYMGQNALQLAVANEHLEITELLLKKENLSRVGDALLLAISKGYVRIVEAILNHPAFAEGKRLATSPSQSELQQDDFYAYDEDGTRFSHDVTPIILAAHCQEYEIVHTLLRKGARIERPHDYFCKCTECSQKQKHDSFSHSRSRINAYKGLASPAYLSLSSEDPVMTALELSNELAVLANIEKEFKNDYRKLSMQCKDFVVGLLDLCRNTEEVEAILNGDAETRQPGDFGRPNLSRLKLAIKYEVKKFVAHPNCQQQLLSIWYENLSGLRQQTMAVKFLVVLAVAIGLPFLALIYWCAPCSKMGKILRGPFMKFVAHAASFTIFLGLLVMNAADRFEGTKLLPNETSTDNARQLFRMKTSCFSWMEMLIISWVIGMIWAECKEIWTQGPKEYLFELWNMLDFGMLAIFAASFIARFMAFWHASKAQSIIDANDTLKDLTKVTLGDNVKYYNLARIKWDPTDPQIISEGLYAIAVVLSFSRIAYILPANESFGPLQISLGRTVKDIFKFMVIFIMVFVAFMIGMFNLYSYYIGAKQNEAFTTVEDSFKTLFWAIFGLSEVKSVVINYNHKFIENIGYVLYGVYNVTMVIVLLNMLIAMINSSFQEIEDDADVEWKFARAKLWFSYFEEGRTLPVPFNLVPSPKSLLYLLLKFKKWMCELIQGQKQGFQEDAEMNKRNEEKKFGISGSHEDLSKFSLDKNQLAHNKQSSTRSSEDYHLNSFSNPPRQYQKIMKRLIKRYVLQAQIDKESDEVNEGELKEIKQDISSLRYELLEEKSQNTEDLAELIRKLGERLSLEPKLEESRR
In short: (§1)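 Transiently transfected HEK293 cells expressing mouse or human TRPC6 WT, or sequence-verified mouse point mutants, recorded 24–48 h post-transfection. Conventional whole-cell clamp at −60 mV and 23 °C, gap-free; test compound applied by Y-tube. Pipette: CsCl/HEPES/BAPTA, 400 nM free Ca2+, pH 7.2. Bath: NaCl-based, 2 mM CaCl2, pH 7.4. EC50 from Hill fit of concentration–current data. Mutant screen used current ratios (10/5 μM or 3/1 μM). At least 3 transfection batches.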

mTRPC6 mutant ^mN701Q = mTRPC6 mutant ^mN701Q (Mus musculus, UniProt Q61143, N701Q); assay: whole-cell patch-clamp, mTRPC6 mutant N701Q; format: cell-based
In short: as §1

mTRPC6 mutant ^mY704W = mTRPC6 mutant ^mY704W (Mus musculus, UniProt Q61143, Y704W); assay: whole-cell patch-clamp, mTRPC6 mutant Y704W; format: cell-based
In short: as §1

mTRPC6 mutant ^mK697R = mTRPC6 mutant ^mK697R (Mus musculus, UniProt Q61143, K697R); assay: whole-cell patch-clamp, mTRPC6 mutant K697R; format: cell-based
In short: as §1

mTRPC6 mutant ^mV709A = mTRPC6 mutant ^mV709A (Mus musculus, UniProt Q61143, V709A); assay: whole-cell patch-clamp, mTRPC6 mutant V709A; format: cell-based
In short: as §1

mTRPC6 mutant ^mF640W = mTRPC6 mutant ^mF640W (Mus musculus, UniProt Q61143, F640W); assay: whole-cell patch-clamp, mTRPC6 mutant F640W; format: cell-based
In short: as §1

mTRPC6 mutant ^mF490W = assay: whole-cell patch-clamp, mTRPC6 mutant F490W; format: cell-based, mouse; conditions: ^mF490W (S1 pocket)
In short: as §1

mTRPC6 mutant ^mL684V = mTRPC6 mutant ^mL684V (Mus musculus, UniProt Q61143, L684V); assay: whole-cell patch-clamp, mTRPC6 mutant L684V; format: cell-based; conditions: ^mL684V (S3 pocket)
In short: as §1

mTRPC6 mutant ^mS685T = mTRPC6 mutant ^mS685T (Mus musculus, UniProt Q61143, S685T); assay: whole-cell patch-clamp, mTRPC6 mutant S685T; format: cell-based; conditions: ^mS685T (S3 pocket)
In short: as §1

hTRPC6 mutant ^hE673D = hTRPC6 mutant ^hE673D (Homo sapiens, UniProt Q9Y210, E673D); assay: whole-cell patch-clamp, hTRPC6 mutant E673D; format: cell-based
TRPC3/6/7 = conditions: read-out: EC50 (concentration yielding half maximum response); measured by patch-clamp rather than calcium imaging; cited from earlier work

mTRPC6 mutant ^mY704W, sequence (Q61143 whole entry Y704W): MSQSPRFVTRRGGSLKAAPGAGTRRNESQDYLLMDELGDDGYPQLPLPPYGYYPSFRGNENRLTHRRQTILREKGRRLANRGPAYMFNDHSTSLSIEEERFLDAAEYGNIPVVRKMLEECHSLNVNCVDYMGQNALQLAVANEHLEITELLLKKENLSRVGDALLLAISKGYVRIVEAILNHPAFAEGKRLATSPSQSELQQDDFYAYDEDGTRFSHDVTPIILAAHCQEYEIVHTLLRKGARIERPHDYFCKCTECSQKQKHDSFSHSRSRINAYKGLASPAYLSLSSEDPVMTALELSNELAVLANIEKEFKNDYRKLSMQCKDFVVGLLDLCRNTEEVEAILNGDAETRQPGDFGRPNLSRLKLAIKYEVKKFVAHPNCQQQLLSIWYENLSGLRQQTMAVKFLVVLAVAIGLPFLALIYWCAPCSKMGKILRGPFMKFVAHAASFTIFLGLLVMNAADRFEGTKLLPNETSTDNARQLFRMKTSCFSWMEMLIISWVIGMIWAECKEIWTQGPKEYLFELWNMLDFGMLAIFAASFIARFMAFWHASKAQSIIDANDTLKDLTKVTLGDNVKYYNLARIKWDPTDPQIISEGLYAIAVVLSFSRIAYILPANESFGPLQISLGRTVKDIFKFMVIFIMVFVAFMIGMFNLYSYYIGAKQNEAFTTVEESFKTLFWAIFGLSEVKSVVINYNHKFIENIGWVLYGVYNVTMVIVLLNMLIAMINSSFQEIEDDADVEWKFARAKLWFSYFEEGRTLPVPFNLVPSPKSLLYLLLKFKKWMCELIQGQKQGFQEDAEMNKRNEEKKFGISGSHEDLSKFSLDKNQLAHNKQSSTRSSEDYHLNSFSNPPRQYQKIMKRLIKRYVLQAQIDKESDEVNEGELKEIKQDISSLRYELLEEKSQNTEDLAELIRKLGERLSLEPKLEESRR
mTRPC6 mutant ^mK697R, sequence (Q61143 whole entry K697R): as the sequence (Q61143 whole entry Y704W) above, with K697R, W704Y counted along it
mTRPC6 mutant ^mN701Q, sequence (Q61143 whole entry N701Q): as the sequence (Q61143 whole entry Y704W) above, with N701Q, W704Y counted along it
mTRPC6 mutant ^mF640W, sequence (Q61143 whole entry F640W): as the sequence (Q61143 whole entry Y704W) above, with F640W, W704Y counted along it
hTRPC6 mutant ^hE673D, sequence (Q9Y210 whole entry E673D): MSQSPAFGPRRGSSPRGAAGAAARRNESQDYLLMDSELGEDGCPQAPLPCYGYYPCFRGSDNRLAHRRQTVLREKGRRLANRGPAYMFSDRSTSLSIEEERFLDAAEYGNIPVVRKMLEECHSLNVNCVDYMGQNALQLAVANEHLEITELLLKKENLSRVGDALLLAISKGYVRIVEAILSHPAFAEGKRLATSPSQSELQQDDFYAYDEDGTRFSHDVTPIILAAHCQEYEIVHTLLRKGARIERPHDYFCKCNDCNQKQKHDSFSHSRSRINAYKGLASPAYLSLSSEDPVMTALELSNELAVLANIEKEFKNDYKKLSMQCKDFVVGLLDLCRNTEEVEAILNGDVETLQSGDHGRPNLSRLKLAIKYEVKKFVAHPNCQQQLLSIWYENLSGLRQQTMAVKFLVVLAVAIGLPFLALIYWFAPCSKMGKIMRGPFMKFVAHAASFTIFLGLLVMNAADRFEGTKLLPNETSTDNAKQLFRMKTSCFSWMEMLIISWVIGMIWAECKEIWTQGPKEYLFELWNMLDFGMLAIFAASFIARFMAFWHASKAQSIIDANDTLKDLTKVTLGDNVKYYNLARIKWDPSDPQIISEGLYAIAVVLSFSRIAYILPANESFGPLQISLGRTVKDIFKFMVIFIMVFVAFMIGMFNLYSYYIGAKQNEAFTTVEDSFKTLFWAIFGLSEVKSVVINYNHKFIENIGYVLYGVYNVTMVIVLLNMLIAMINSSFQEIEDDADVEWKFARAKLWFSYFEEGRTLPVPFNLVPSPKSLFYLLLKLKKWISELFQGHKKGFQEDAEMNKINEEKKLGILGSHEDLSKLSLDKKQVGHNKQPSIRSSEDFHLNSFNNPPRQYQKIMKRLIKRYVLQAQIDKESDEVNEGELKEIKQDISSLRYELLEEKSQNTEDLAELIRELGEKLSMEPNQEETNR
mTRPC6 mutant ^mV709A, sequence (Q61143 whole entry V709A): as the sequence (Q61143 whole entry Y704W) above, with W704Y, V709A counted along it
mTRPC6 mutant ^mS685T, sequence (Q61143 whole entry S685T): as the sequence (Q61143 whole entry Y704W) above, with S685T, W704Y counted along it
mTRPC6 mutant ^mL684V, sequence (Q61143 whole entry L684V): as the sequence (Q61143 whole entry Y704W) above, with L684V, W704Y counted along it

With `CCOC(=O)N1CCC(c2cc(O)n3nc(C)c(-c4ccc(F)cc4)c3n2)CC1` [M085, Ethyl 4-(3-(4-fluorophenyl)-7-hydroxy-2-methylpyrazolo[1,5-a]pyrimidin-5-yl)piperidine-1-carboxylate] the EC50 (mTRPC6 mutant ^mE672D) was 25.1 ± 5.64 µM, the “ratio of M085 activation current I10 μM/I5 μM” value (mTRPC6 mutant ^mE672D; ^mE672D (S2 pocket)) was 3.27 ± 0.91 and the “Imax (maximal current density)” value (mTRPC6 mutant ^mE672D; ^mE672D, 100 μM agonist) was 10.28 ± 1.19 pA/pF. For the same compound, the EC50 (mTRPC6 mutant ^mN701Q) was 55.7 ± 15.2 µM, the “Imax (maximal current density)” value (mTRPC6 mutant ^mN701Q; ^mN701Q, 100 μM agonist) was 2.11 ± 1.04 pA/pF and the EC50 (mTRPC6 mutant ^mY704W) was 26.7 ± 4.04 µM. The “Imax (maximal current density)” value (mTRPC6 mutant ^mY704W; ^mY704W, 100 μM agonist) was 3.27 ± 1.12 pA/pF, the EC50 (mTRPC6 mutant ^mK697R) was 14.1 ± 1.95 µM and the “Imax (maximal current density)” value (mTRPC6 mutant ^mK697R; ^mK697R, 100 μM agonist) was 25.58 ± 1.86 pA/pF. For the same compound, the EC50 (mTRPC6 mutant ^mV709A) was 6.95 ± 2.13 µM, the EC50 (mTRPC6 mutant ^mF640W) was 0.84 ± 0.27 µM and the “ratio of M085 activation current I10 μM/I5 μM” value (mTRPC6 mutant ^mF490W) was 1.91 ± 0.12. The agonistic effect (mTRPC6 mutant ^mL684V) was “loss of agonistic effect”, the agonistic effect (mTRPC6 mutant ^mS685T) was “loss of agonistic effect” and the EC50 (hTRPC6 mutant ^hE673D) was 22.1 ± 5.46 µM. The EC50 (TRPC3/6/7) was 4.66 ± 0.03 µM.
